Measured values: ChEMBL document CHEMBL1687803, “Elevated linezolid resistance in clinical cfr-positive Staphylococcus aureus isolates is associated with co-occurring mutations in ribosomal protein L3” (2010)
Converted amounts (≈) assume the structure as drawn.

Tests used:
Format in all cases: functional
[1] = system: Staphylococcus aureus; assay: Antibacterial activity against laboratory-derived Staphylococcus aureus isolate 29213-1 harboring ribosomal protein L3 Gly155Arg mutant by broth microdilution method
In short: (§1)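 MICs were measured by CLSI broth microdilution against the S. aureus ATCC 29213 parent or its isogenic L3 mutants. The mutants had been selected earlier in vitro with oxazolidinones. Oxazolidinones and comparator antibiotics were tested. L3 mutations use staphylococcal numbering.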

[2] = system: Staphylococcus aureus; assay: Antibacterial activity against laboratory-derived Staphylococcus aureus isolate 29213-2 harboring ribosomal protein L3 Gly155Arg/Met169Leu mutant by broth microdilution method; in short: as §1
[3] = system: Staphylococcus aureus; assay: Antibacterial activity against laboratory-derived Staphylococcus aureus isolate 29213-3 harboring ribosomal protein L3 deltaPhe127-His146 mutant by broth microdilution method; in short: as §1
[4] = system: Staphylococcus aureus; assay: Antibacterial activity against laboratory-derived Staphylococcus aureus ATCC 29213 harboring cfr-containing p42262 by broth microdilution method
In short: (§2)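 The S. aureus ATCC 29213 parent and its isogenic L3 mutants carried the cfr plasmid p42262, introduced by electroporation. The plasmid came from clinical strain 42262. MICs were then measured by CLSI broth microdilution against oxazolidinones and comparator antibiotics.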

[5] = system: Staphylococcus aureus; assay: Antibacterial activity against laboratory-derived Staphylococcus aureus isolate 29213-1 harboring ribosomal protein L3 Gly155Arg mutant and cfr-containing p42262 by broth microdilution method; in short: as §2
[6] = system: Staphylococcus aureus; assay: Antibacterial activity against laboratory-derived Staphylococcus aureus isolate 29213-2 harboring ribosomal protein L3 Gly155Arg/Met169Leu mutant and cfr-containing p42262 by broth microdilution method; in short: as §2
[7] = system: Staphylococcus aureus; assay: Antibacterial activity against laboratory-derived Staphylococcus aureus isolate 29213-3 harboring ribosomal protein L3 deltaPhe127-His146 mutant and cfr-containing p42262 by broth microdilution method; in short: as §2
[8] = system: Staphylococcus aureus; assay: Antibacterial activity against clinical-derived Staphylococcus aureus isolate 42262 by broth microdilution method
In short: (§3)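 MICs were measured by broth microdilution following CLSI guidelines against clinical cfr-positive S. aureus isolates. Oxazolidinones and comparator antibiotics were tested. Extra ribosomal mutations were identified by sequencing 23S rRNA domain V of all alleles and the rplC and rplD genes.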

[9] = system: Staphylococcus aureus; assay: Antibacterial activity against clinical-derived Staphylococcus aureus isolate harboring ribosomal protein L3 deltaSer145/His146Tyr mutant by broth microdilution method; in short: as §3
[10] = system: Staphylococcus aureus; assay: Antibacterial activity against clinical-derived Staphylococcus aureus isolate 51312 harboring ribosomal protein L3 deltaMet169-Gly174 mutant by broth microdilution method; in short: as §3
[11] = system: Staphylococcus aureus; assay: Antibacterial activity against laboratory-derived Staphylococcus aureus ATCC 29213 by broth microdilution method; in short: as §1
[12] = system: Staphylococcus aureus; assay: Antibacterial activity against cfr positive Staphylococcus aureus clinical isolate by broth microdilution method
In short: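 MICs against clinical cfr-positive S. aureus isolates (groups 1–3 plus an environmental strain), by CLSI broth microdilution. Non-isogenic ATCC 29213 served as a linezolid-susceptible control strain. Isolates were also characterised by sequencing 23S rRNA domain V (all alleles), rplC (L3) and rplD (L4).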

[13] = system: Staphylococcus aureus; assay: Antibacterial activity against laboratory-generated cfr-transformed Staphylococcus aureus by broth microdilution method
In short: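 Isogenic panel in the S. aureus ATCC 29213 background: wild-type parent and three laboratory-selected L3 mutants, each electroporated with cfr plasmid p42262 from clinical strain 42262. MICs were read by CLSI broth microdilution.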

Structure (SMILES) | MIC [1] [µg/mL] | MIC [2] [µg/mL] | MIC [3] [µg/mL] | MIC [4] [µg/mL] | MIC [5] [µg/mL] | MIC [6] [µg/mL] | MIC [7] [µg/mL] | MIC [8] [µg/mL] | MIC [9] [µg/mL] | MIC [10] [µg/mL] | MIC [11] [µg/mL] | MIC [12] [µg/mL] | MIC [13] [µg/mL]
O=C(N[C@H](CO)[C@H](O)c1ccc([N+](=O)[O-])cc1)C(Cl)Cl [CHLORAMPHENICOL] | 8 (≈ 24.8 µM) | 8 (≈ 24.8 µM) | 8 (≈ 24.8 µM) | > 64 | > 64 | > 64 | > 64 | > 64 | > 64 | > 64 | 8 (≈ 24.8 µM) | – | –
CC(=O)NC[C@H]1CN(c2ccc(N3CCOCC3)c(F)c2)C(=O)O1 [LINEZOLID] | – | 8 (≈ 23.7 µM) | 8 (≈ 23.7 µM) | 16 (≈ 47.4 µM) | 32 (≈ 94.9 µM) | 64 (≈ 190 µM) | 64 (≈ 190 µM) | 16 (≈ 47.4 µM) | 32 (≈ 94.9 µM) | 64 (≈ 190 µM) | – | 8 (≈ 23.7 µM) | 8 (≈ 23.7 µM)
CC(=O)NC[C@H]1CN(c2ccc(-c3ccc(CNCc4cnn[nH]4)cc3)c(F)c2)C(=O)O1 [RADEZOLID] | 1 (≈ 2.28 µM) | 2 (≈ 4.56 µM) | 2 (≈ 4.56 µM) | 2 (≈ 4.56 µM) | 4 (≈ 9.12 µM) | 8 (≈ 18.2 µM) | 8 (≈ 18.2 µM) | 4 (≈ 9.12 µM) | 4 (≈ 9.12 µM) | 8 (≈ 18.2 µM) | 1 (≈ 2.28 µM) | – | –
Cn1nnc(-c2ccc(-c3ccc(N4C[C@H](CO)OC4=O)cc3F)cn2)n1 [TEDIZOLID] | 1 (≈ 2.7 µM) | 2 (≈ 5.4 µM) | 2 (≈ 5.4 µM) | 0.5 (≈ 1.35 µM) | 1 (≈ 2.7 µM) | 2 (≈ 5.4 µM) | 2 (≈ 5.4 µM) | 0.5 (≈ 1.35 µM) | 1 (≈ 2.7 µM) | 2 (≈ 5.4 µM) | 0.5 (≈ 1.35 µM) | – | –
C=C[C@]1(C)C[C@@H](OC(=O)CSCCN(CC)CC)[C@]2(C)[C@H](C)CC[C@]3(CCC(=O)[C@H]32)[C@@H](C)[C@@H]1O [TIAMULIN] | 8 (≈ 16.2 µM) | 4 (≈ 8.1 µM) | 4 (≈ 8.1 µM) | > 64 | > 64 | > 64 | > 64 | > 64 | > 64 | > 64 | 0.5 (≈ 1.01 µM) | – | –
